Laboratory results from ChEMBL document CHEMBL3112533, “Synthesis of novel, peptidic kinase inhibitors with cytostatic/cytotoxic activity” (Bioorg Med Chem, 2014).
Calls of active or inactive are those of the source. The rule behind the calls is not given here.

Tests used:
Homo sapiens = organism: Homo sapiens; experiment: Inhibition of MEK/ERK1 (unknown origin) using MBP/[gamma-32P]ATP as substrate after 10 mins by scintillation counting
Procedure, shortened: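 Compound at 10–150 μM in MOPS pH 7.2 buffer with β-glycerophosphate, EGTA, orthovanadate and DTT. [γ-32P]ATP at 10 μCi/reaction, 10 min at 30°C. Phosphorylated MBP was captured on P81 paper and counted by scintillation. Run in quadruplicate and given as % of no-compound control.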

[1] = Cytotoxicity against mouse RAS-3T3 cells by crystal violet assay; type: functional, cell-based; details: NIH3T3
Procedure, shortened: (§1)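 Parental NIH-3T3 fibroblasts and Ha-Ras-transfected RAS-3T3 cells were grown in DMEM with 10% FBS, […] and antibiotic-antimycotic at 37°C in 5% CO2. Growth retardation/cytotoxicity was read by crystal violet staining. Compounds came from 10 mM DMSO stocks.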

NIH3T3 = experiment: Cytotoxicity against mouse NIH/3T3 cells by crystal violet assay; type: cell-based; procedure, shortened: as §1
[2] = target: Platelet-derived growth factor receptor beta (Homo sapiens) (UniProt P09619); experiment: Inhibition of PDGFRbeta (unknown origin) at 10 uM
Procedure, shortened: (§2)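 ADP-Glo luminescent kinase assay. Inhibitor at 10 μM was preincubated with kinase (1 ng) for 10 min at 25°C. Substrate (10–60 μM) and ATP (25 μM) were then added and the mix incubated 1 h at 24°C. ADP-Glo reagent was added for 40 min, then detection reagent for 30 min, and luminescence was read. Activity is given as % of uninhibited kinase. Mean ± SD of 2 independent experiments.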

[3] = target: TRAF2 and NCK-interacting protein kinase (Homo sapiens) (UniProt Q9UKE5); experiment: Inhibition of TNIK (unknown origin) at 10 uM; procedure, shortened: as §2
Sequence of TRAF2 and NCK-interacting protein kinase (Homo sapiens) (Q9UKE5 whole entry, looked up): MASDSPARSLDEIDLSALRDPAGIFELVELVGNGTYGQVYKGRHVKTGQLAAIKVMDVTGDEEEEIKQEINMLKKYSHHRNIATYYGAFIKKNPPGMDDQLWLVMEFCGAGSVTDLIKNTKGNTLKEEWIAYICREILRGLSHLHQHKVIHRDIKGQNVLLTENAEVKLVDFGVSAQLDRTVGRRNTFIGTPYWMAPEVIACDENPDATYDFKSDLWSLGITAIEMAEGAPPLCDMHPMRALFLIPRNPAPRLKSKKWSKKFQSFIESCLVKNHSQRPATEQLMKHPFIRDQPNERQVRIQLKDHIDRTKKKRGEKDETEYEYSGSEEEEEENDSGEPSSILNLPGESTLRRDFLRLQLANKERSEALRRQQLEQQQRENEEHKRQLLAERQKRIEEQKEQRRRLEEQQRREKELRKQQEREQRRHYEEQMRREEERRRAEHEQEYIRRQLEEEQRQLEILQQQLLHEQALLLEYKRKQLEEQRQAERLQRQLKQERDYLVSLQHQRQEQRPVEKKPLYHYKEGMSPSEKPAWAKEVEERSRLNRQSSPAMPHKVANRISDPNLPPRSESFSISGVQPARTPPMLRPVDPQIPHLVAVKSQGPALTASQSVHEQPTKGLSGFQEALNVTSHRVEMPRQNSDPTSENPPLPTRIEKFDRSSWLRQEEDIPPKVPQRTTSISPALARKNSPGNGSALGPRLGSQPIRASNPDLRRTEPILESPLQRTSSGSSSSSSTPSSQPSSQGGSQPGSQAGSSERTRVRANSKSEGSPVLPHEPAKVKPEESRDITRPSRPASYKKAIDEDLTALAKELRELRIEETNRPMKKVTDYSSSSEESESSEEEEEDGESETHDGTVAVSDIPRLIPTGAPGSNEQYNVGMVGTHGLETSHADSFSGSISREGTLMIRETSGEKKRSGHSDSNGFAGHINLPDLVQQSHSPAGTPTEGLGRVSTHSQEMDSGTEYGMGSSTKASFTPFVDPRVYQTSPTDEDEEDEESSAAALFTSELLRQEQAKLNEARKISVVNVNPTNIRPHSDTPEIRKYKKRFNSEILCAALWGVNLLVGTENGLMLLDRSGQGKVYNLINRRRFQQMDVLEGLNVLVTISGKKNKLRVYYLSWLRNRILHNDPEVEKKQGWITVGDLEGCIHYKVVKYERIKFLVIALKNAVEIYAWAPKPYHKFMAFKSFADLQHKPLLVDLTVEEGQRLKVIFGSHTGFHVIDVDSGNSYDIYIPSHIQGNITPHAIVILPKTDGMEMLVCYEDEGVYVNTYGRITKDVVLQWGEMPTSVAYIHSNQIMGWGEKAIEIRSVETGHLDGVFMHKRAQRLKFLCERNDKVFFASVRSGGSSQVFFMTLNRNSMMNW

[4] = target: Fibroblast growth factor receptor 2 (Homo sapiens) (UniProt P21802); experiment: Inhibition of FGFR2 (unknown origin) at 10 uM; procedure, shortened: as §2
Sequence of Fibroblast growth factor receptor 2 (Homo sapiens) (P21802 22-821 limits assumed): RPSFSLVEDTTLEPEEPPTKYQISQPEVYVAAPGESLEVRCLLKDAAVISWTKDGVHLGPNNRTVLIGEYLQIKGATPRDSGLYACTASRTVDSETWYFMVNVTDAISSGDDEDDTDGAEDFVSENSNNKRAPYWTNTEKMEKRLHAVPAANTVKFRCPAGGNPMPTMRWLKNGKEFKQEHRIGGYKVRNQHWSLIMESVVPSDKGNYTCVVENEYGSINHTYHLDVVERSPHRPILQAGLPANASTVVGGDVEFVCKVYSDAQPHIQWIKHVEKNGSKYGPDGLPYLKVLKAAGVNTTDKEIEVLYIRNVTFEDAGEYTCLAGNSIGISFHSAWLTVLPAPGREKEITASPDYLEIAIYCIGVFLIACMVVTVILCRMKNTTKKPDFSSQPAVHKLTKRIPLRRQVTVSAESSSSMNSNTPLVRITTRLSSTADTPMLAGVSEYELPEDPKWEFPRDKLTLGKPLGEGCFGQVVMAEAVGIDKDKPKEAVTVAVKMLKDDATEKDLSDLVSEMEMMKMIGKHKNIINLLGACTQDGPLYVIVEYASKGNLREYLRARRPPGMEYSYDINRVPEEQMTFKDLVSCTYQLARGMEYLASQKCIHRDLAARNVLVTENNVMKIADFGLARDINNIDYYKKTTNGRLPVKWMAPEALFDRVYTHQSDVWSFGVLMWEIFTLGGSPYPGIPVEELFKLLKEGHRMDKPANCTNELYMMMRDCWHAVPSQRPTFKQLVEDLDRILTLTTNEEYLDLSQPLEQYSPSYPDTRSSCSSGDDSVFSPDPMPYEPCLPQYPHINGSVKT

RAS-3T3 [5] = experiment: Inhibition of MEK in mouse RAS-3T3 cells assessed as effect on unphosphorylated ERK1/2 at 40 uM by Western-blot analysis; type: cell-based
Procedure, shortened: (§3)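 RAS-3T3 cells were starved overnight in 2% FBS, then given 10% FBS medium with compound for 4 h. Cells were lysed in Triton X-100/Tris/EDTA/NaCl buffer with protease inhibitors. 50 μg of protein was run on 10% SDS-PAGE and blotted to nitrocellulose, with loading checked by Ponceau. Blots were probed with anti-pERK and anti-total ERK antibodies and detected by HRP chemiluminescence. Untreated cells were controls.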

RAS-3T3 [6] = experiment: Inhibition of MEK-mediated ERK1/2 phosphorylation in mouse RAS-3T3 cells at 40 uM by Western-blot analysis; type: cell-based; procedure, shortened: as §3
[7] = target: T1, Tyrosine-protein kinase JAK3 (Homo sapiens) (UniProt P52333); experiment: Inhibition of JAK3 (unknown origin) at 10 uM; procedure, shortened: as §2
T1 sequence (whole entry): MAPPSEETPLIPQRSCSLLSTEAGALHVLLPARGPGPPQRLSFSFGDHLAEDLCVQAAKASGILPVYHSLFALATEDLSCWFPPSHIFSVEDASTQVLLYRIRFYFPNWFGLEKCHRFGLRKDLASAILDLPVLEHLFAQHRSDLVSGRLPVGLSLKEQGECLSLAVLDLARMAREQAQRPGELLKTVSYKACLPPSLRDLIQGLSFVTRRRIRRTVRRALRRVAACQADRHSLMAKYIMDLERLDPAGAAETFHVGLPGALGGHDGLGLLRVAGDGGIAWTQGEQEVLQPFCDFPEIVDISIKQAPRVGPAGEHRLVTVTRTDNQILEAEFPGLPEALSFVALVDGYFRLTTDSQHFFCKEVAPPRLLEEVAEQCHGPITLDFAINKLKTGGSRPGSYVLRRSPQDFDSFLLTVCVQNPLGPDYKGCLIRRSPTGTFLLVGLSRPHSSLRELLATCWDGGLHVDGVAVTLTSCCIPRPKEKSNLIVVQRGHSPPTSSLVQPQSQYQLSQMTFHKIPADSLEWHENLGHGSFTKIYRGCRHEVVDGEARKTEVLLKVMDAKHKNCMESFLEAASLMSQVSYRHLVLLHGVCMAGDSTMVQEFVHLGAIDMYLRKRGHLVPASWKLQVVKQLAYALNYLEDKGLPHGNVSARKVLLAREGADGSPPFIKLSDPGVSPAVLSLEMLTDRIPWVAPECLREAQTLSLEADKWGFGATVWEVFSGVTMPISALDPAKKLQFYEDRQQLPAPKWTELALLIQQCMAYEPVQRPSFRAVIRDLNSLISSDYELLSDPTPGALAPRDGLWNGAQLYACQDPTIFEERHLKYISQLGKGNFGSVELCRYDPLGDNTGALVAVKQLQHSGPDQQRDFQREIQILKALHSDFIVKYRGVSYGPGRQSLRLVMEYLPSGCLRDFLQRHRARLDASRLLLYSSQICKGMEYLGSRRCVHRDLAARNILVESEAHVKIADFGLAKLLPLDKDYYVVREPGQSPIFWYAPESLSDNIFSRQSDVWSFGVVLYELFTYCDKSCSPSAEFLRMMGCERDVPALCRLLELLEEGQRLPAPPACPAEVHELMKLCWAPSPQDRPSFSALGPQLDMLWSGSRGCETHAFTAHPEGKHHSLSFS

[8] = target: Tyrosine-protein kinase JAK2 (Homo sapiens) (UniProt O60674); experiment: Inhibition of JAK2 (unknown origin) at 10 uM; procedure, shortened: as §2
[9] = target: Vascular endothelial growth factor receptor 2 (Homo sapiens) (UniProt P35968); experiment: Inhibition of KDR (unknown origin) at 10 uM; procedure, shortened: as §2
[10] = target: ALK tyrosine kinase receptor (Homo sapiens) (UniProt Q9UM73); experiment: Inhibition of ALK (unknown origin) at 10 uM; procedure, shortened: as §2
Sequence of ALK tyrosine kinase receptor (Homo sapiens) (Q9UM73 19-1620 limits assumed): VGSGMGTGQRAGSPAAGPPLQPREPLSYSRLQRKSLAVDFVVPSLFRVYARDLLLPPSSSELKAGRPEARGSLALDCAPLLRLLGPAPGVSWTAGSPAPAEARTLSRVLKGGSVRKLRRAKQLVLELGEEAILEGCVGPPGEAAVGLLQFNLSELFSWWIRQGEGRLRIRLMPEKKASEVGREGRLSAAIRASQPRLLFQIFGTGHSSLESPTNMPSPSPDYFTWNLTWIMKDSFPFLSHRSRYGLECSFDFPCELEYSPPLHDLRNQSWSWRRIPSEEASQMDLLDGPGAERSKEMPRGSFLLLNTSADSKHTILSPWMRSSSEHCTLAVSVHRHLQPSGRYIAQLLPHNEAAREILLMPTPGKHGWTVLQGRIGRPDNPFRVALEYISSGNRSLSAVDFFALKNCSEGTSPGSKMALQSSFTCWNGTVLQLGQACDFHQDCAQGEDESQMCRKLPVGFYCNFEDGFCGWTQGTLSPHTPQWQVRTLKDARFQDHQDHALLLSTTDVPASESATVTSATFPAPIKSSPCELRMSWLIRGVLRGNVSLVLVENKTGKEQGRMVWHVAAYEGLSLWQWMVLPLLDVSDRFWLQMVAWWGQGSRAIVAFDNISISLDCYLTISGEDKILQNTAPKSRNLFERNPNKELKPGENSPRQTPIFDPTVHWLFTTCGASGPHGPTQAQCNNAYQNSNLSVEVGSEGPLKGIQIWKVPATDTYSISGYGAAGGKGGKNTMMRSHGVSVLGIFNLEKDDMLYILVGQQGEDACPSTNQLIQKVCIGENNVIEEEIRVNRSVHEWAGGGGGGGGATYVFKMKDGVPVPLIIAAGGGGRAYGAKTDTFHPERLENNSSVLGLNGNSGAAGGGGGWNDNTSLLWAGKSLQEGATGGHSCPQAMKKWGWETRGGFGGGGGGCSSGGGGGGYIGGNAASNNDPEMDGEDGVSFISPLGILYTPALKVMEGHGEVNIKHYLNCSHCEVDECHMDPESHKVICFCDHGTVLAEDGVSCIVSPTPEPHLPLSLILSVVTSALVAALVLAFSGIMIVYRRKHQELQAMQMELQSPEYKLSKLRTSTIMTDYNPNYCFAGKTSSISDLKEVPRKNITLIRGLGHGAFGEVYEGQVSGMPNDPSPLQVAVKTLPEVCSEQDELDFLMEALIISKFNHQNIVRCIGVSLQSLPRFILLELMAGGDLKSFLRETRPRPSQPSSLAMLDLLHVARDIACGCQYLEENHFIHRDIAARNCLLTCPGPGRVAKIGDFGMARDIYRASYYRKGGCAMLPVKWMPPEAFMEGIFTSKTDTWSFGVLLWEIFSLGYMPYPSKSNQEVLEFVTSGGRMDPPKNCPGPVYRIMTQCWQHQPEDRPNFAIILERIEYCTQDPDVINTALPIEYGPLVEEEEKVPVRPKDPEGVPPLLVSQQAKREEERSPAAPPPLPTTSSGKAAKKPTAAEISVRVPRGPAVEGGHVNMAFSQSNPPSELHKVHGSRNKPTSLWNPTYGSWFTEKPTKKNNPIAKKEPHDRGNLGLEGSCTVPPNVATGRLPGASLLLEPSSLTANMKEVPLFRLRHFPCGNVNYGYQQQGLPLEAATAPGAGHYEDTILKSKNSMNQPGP

[11] = target: Mitogen-activated protein kinase 3 (Homo sapiens) (UniProt P27361); experiment: Competitive inhibition of activated ERK1 (unknown origin) using […] as substrate
Sequence of Mitogen-activated protein kinase 3 (Homo sapiens) (P27361 whole entry): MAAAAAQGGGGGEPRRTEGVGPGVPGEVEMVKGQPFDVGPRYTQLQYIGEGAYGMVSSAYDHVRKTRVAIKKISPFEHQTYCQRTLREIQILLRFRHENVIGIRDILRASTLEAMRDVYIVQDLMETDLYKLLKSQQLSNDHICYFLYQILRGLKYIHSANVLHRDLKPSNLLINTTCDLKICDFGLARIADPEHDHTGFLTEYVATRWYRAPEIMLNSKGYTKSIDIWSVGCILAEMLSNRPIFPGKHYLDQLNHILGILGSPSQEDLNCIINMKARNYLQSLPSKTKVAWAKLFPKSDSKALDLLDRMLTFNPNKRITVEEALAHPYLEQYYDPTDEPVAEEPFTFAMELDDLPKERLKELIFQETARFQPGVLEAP
Procedure, shortened: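 Activated pERK1 (20 ng) with inhibitor held at 5 μM and MBP varied from 0.2 to 200 μg per reaction. Non-radioactive ATP at 0.2 μM. Remaining ATP was measured by luciferase luminescence, and activity was taken from ATP consumption. Controls lacked inhibitor but had matching MBP amounts. Mean ± SD from 3 independent experiments.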

[12] = target: Mitogen-activated protein kinase 3 (Homo sapiens) (UniProt P27361); experiment: Inhibition of activated ERK1 (unknown origin) using […] as substrate
Procedure, shortened: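 Activated pERK1 (20 ng) with MBP (20 μg) and compound at final 0.05–5 μM. Non-radioactive ATP at 0.2 μM. Residual ATP was measured by luciferase luminescence, and relative activity was derived from ATP consumption versus compound-free control. Mean ± SD from 3 independent experiments.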

[13] = target: Receptor-type tyrosine-protein kinase FLT3 (Homo sapiens) (UniProt P36888); experiment: Inhibition of FLT3 (unknown origin) at 10 uM; procedure, shortened: as §2
[14] = target: Insulin-like growth factor 1 receptor (Homo sapiens) (UniProt P08069); experiment: Inhibition of IGF1R (unknown origin) at 10 uM; procedure, shortened: as §2
RAS-3T3 [15] = experiment: Inhibition of MEK-mediated ERK1/2 phosphorylation in mouse RAS-3T3 cells at 40 uM by ELISA; type: cell-based
Procedure, shortened: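 RAS-3T3 cells were pre-starved overnight in 2% FBS, then treated with compound in 10% FBS medium for 4 h. Lysates were assayed with a pERK1/2-specific sandwich ELISA and absorbance read at 405 nm. Untreated cells were controls.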

[16] = target: T2, Aurora kinase A (Homo sapiens) (UniProt O14965); experiment: Inhibition of aurora-A (unknown origin) at 10 uM; procedure, shortened: as §2
T2 sequence (whole entry): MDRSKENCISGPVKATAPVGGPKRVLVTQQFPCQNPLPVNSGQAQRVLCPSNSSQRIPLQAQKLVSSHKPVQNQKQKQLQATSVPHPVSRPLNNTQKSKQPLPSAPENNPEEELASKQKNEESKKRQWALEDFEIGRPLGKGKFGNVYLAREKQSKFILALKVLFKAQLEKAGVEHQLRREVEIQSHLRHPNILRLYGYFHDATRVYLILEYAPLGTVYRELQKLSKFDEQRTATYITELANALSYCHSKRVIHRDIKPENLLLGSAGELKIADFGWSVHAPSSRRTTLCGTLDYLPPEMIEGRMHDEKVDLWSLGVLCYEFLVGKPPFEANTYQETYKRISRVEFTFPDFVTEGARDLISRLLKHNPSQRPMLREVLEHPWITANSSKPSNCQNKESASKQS

[17] = target: Epidermal growth factor receptor (Homo sapiens) (UniProt P00533); experiment: Inhibition of EGFR (unknown origin) at 10 uM; procedure, shortened: as §2
[18] = target: Tyrosine-protein kinase BTK (Homo sapiens) (UniProt Q06187); experiment: Inhibition of BTK (unknown origin) at 10 uM; procedure, shortened: as §2
Sequence of Tyrosine-protein kinase BTK (Homo sapiens) (Q06187 whole entry): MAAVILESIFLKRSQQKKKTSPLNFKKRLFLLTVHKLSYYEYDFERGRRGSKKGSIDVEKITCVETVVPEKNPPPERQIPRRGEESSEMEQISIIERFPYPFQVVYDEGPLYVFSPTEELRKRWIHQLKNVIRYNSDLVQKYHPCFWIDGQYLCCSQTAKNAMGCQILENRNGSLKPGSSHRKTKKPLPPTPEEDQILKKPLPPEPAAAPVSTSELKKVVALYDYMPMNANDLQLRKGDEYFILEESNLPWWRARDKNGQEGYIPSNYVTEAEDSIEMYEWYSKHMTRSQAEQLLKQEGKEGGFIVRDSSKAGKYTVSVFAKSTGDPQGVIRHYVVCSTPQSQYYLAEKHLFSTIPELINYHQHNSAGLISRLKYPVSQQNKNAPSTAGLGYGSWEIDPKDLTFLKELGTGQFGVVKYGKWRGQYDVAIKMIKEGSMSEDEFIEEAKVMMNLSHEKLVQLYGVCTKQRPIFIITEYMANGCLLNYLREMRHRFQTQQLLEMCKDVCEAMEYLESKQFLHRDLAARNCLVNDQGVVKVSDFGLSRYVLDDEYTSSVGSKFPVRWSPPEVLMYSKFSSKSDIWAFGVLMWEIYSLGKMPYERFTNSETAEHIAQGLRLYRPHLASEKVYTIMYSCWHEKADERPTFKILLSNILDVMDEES

[19] = target: Serine/threonine-protein kinase pim-1 (Homo sapiens) (UniProt P11309); experiment: Inhibition of PIM1 (unknown origin) at 10 uM; procedure, shortened: as §2

Row | SMILES | IC50 [1] [µM] | IC50 (NIH3T3) [µM] | other results
1 | CCCCCCCCC[C@@H](NC(=O)CNC(=O)OCc1ccccc1)C(=O)NCc1ccc(OC)cc1 |  |  | inhibition (Homo sapiens): Active
2 | CCCCCCCCC[C@H](NC(=O)CNC(=O)OCc1ccccc1)C(=O)NCc1ccc(OC)cc1 |  |  | inhibition (Homo sapiens): Active
3 | CCCCCCCCCC(NC(=O)[C@H](CC(C)C)NC(=O)OCc1ccccc1)C(=O)NCc1ccc(OC)cc1 (mixture of isomers) | 50 | > 200 | 
4 | CCCCCCCCCC(NC(=O)[C@H](Cc1ccccc1)NC(=O)OCc1ccccc1)C(=O)NCc1ccc(OC)cc1 (mixture of isomers) | 68 | > 200 | 
5 | CCCCCCCCCC(NC(=O)[C@H](C)NC(=O)OCc1ccccc1)C(=O)NCc1ccc(OC)cc1 (mixture of isomers) | 55 | 150 | 
6 | CCCCCCCCCC(C(=O)NCc1ccc(OC)cc1)N(C)C(=O)CNC(=O)OCc1ccccc1 (racemic) | 30 | 30 | 
7 | CCCCCCCC(NC(=O)CNC(=O)OCc1ccccc1)C(=O)NC1CCCCC1 (racemic) | 30 | 40 | 
8 | CCCCCCCC(NC(=O)CNC(=O)OCc1ccccc1)C(=O)NCc1ccccc1 (racemic) | 33 | 38 | 
9 | CCCCCCCC(NC(=O)CNC(=O)OCc1ccccc1)C(=O)NCCc1ccccc1 (racemic) | 20 | 33 | 
10 | CCCCCCCC(NC(=O)CNC(=O)OCc1ccccc1)C(=O)NCc1ccc(OC)cc1 (racemic) | 40 | 40 | 
11 | CCCCCCCC(NC(=O)CNC(=O)OCc1ccccc1)C(=O)NCc1ccc(OC)cc1OC (racemic) | 40 | 50 | 
12 | COc1ccc(CNC(=O)C(Cc2ccccc2)NC(=O)CNC(=O)OCc2ccccc2)cc1 (racemic) | > 100 | > 100 | 
13 | COc1ccc(CNC(=O)C(Cc2ccc(OC)cc2)NC(=O)CNC(=O)OCc2ccccc2)cc1 (racemic) | > 100 | > 100 | 
14 | COc1ccc(CNC(=O)C(CCCCCNC(=O)OC(C)(C)C)NC(=O)CNC(=O)OCc2ccccc2)cc1 (racemic) | > 100 | > 100 | 
15 | COc1ccc(CNC(=O)C(NC(=O)CNC(=O)OCc2ccccc2)C2CCCCC2)cc1 (racemic) | 40 | 50 | 
16 | COc1ccc(CNC(=O)C(CC(C)C)NC(=O)CNC(=O)OCc2ccccc2)cc1 (racemic) | > 100 | > 100 | 
17 | CCCCCCCCCC(NC(=O)CNC(=O)OCc1ccccc1)C(=O)NCc1ccc(OC)cc1 (racemic) | 19 | 55 | inhibition (Homo sapiens): Dose-dependent effect
18 | CCCCCCCCCC(NC(=O)CNC(=O)OCc1ccccc1)C(=O)NCCc1ccccc1 (racemic) |  |  | inhibition [2]: inactive; inhibition [3]: inactive; inhibition [4]: inactive; inhibition (RAS-3T3 [5]): inactive; inhibition (RAS-3T3 [6]): Active; inhibition [7]: inactive; inhibition [8]: inactive; inhibition [9]: inactive; inhibition [10]: inactive; inhibition [11]: Active; inhibition [12]: Dose-dependent effect; inhibition [13]: inactive; inhibition [14]: inactive; inhibition (RAS-3T3 [15]): 90%; inhibition [16]: inactive; inhibition [17]: inactive; inhibition [18]: inactive; inhibition [19]: inactive
